Measured values reported in ChEMBL document CHEMBL2331185, “Structures and cytotoxic evaluation of new and known acyclic Ene-Ynes from an American Samoa Petrosia sp. Sponge” (J Nat Prod, 2013).

What was measured:
A2058 [1] = assay: Selectivity index, ratio of IC50 for human IMR90 cells to IC50 for human A2058 cells; assay type: functional
Method in brief: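 SI calculated from the relative IC50 response of quiescent IMR-90 fibroblasts versus A2058 melanoma cells. IMR-90 IC50 comes from the 96 h low-serum quiescent assay; A2058 IC50 comes from the 96 h continuous-exposure proliferating assay. Both read by CellTiter-Glo.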

[2] = Cytotoxicity against human H460 cells after 96 hrs by CellTiter-Glo luminescent assay; assay type: functional, cell-based; conditions: NCI-H460, 96 h
Method in brief: (§1)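 Tumour cells grown in 96-well plates without or with continuous test compound for 96 h. Growth measured by CellTiter-Glo luminescence. IC50 is the concentration inhibiting growth by 50% relative to untreated cells. Two separate replicate experiments.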

[3] = Cytotoxicity against human H522-T1 cells after 96 hrs by CellTiter-Glo luminescent assay; assay type: functional, cell-based; conditions: H522-T1, 96 h; method in brief: as §1
IMR-90 = assay: Cytotoxicity against human IMR90 cells after 96 hrs by CellTiter-Glo luminescent assay; assay type: cell-based; conditions: IMR-90, 96 h
Method in brief: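 Fibroblasts grown 4 days to confluency in MEM with 10% FBS, L-glutamine and penicillin/streptomycin. After washing, cells were held 3 more days in MEM with 0.1% FBS to reach quiescence. Compound added, then incubation 96 h at 37°C. Viability measured as cellular ATP by CellTiter-Glo.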

A2058 [4] = assay: Cytotoxicity against human A2058 cells after 96 hrs by CellTiter-Glo luminescent assay; assay type: functional, cell-based; conditions: A2058, 96 h; method in brief: as §1

Row | SMILES | Ratio IC50 (A2058 [1]) | IC50 [2] [nM] | IC50 [3] [nM] | IC50 (IMR-90) [nM] | IC50 (A2058 [4]) [nM]
1 | C#C[C@H](O)/C=C/CCCCCCCCCC#CCCCCCCCCCCCC/C=C\C#CC(=O)O | 0.1 | 7300 | 8400 | 400 | 6400
2 | C#C[C@H](O)/C=C/CCCCCCCC#C/C=C\CCCCCCCCCCCC/C=C\C#CC(=O)O | 0.1 | 3100 | 4600 | 300 | 3800
3 | C#C[C@H](O)/C=C/CCCCCCCCCCC/C=C/C(O)CCCCCCCCC/C=C\C#CC(=O)O (stereo partly drawn) | 0 | > 10000 | > 10000 | 200 | 8100
4 | C#CC(O)/C=C/CCCCCCCCC/C=C\CCCCCCCCCCCC(O)C#CC#CCO (stereo not drawn) | 1 | 400 | 800 | 400 | 400
5 | C#CC(O)/C=C/CCCCCCCC#C/C=C\CCCCCCCCCCCC(O)C#CC#CCO (stereo not drawn) | 0.8 | 1000 | 600 | 300 | 400
6 | C#CC(O)/C=C/CCCCCCCC#C/C=C\CCCCCCCCCCCCCC(O)C#CC#CCO (stereo not drawn) | 0.6 | 700 | 1100 | 500 | 800
7 | C#CC(O)/C=C/CCCCCCCCCCCC#CCCCCCCCCCCCC(O)C#CC#CCO (stereo not drawn) | 1.2 | 1200 | 2700 | 1600 | 1300
8 | C#CC(O)/C=C/CCCCCCCCCC(O)CCCCCCCCCCCC(O)C#CC#CCO (stereo not drawn) | – | 800 | 1200 | – | 800
9 | CC[C@]1(O)C[C@@H]2CN(CCc3c([nH]c4ccccc34)[C@@](C(=O)OC)(c3cc4c(cc3OC)N(C)[C@H]3[C@@](O)(C(=O)OC)[C@H](OC(C)=O)[C@]5(CC)C=CCN6CC[C@]43[C@@H]65)C2)C1 [VINBLASTINE] | >250 | 2 | 9 | > 1000 | 4
